Each structure is given as a SMILES string. Residues, ends and D or L forms follow the SMILES beside them.

Common to all, as to format: cell-based
The test system of one experiment is MDA-MB-231 cells. As to the kind of experiment: MTT viability assay, MDA-MB-231. The following applies: read-out: IC50 MDA-MB-231, 2 h peptide treatment, 6.25-200 μg mL^–1, n = 3. A digest of the protocol:
(§1)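 Cancer cells were cultured in supplemented RPMI-1640, seeded at 1×10^4 per well, adhered 12 h and synchronized 12 h in incomplete medium. Peptide was applied at 6.25–200 μg mL⁻¹ for 2 h, then MTT was added for 4 h, formazan dissolved in DMSO, and absorbance read at 575 nm; n = 3. Selectivity was taken as the IC₅₀ in MCF-12 cells, foreskin-derived primary fibroblasts or erythrocytes divided by the cancer-cell IC₅₀.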

The subject of experiment [1] is MCF-7 cells. As to the kind of experiment: MTT viability assay, MCF-7. Conditions: read-out: IC50 MCF-7, 2 h peptide treatment, 6.25-200 μg mL^–1, n = 3. A digest of the protocol:
as §1

For experiment [2], the system named is MCF-7 cells. Briefly: Wound-healing assay. The following applies: substance alone (peptide at IC50), n = 12.

Take `N=C(N)NCCC[C@H](NC(=O)[C@H](CCCNC(=N)N)NC(=O)[C@H](Cc1c[nH]c2ccccc12)NC(=O)[C@H](CCC(N)=O)NC(=O)[C@H](Cc1c[nH]c2ccccc12)NC(=O)[C@H](CCCNC(=N)N)NC(=O)[C@H](Cc1c[nH]c2ccccc12)NC(=O)[C@H](CCC(N)=O)NC(=O)[C@H](Cc1c[nH]c2ccccc12)NC(=O)[C@H](CCCNC(=N)N)NC(=O)[C@@H](N)CCCNC(=N)N)C(N)=O` [RR-1-RR] (H-RRWQWRWQWRR-NH2): the IC50 in the experiment with MDA-MB-231 cells came to 67 µM; in the experiment on MCF-7 cells [1] it was 58 µM.

In the case of `N=C(N)NCCC[C@H](NC(=O)[C@H](Cc1c[nH]c2ccccc12)NC(=O)[C@H](CCC(N)=O)NC(=O)[C@H](Cc1c[nH]c2ccccc12)NC(=O)[C@H](CCCNC(=N)N)NC(=O)[C@H](Cc1c[nH]c2ccccc12)NC(=O)[C@H](CCC(N)=O)NC(=O)[C@H](Cc1c[nH]c2ccccc12)NC(=O)[C@H](CCCNC(=N)N)NC(=O)[C@@H](N)CCCNC(=N)N)C(N)=O` [RR-1-R] (H-RRWQWRWQWR-NH2), the IC50 in the experiment on MDA-MB-231 cells was found to be 73 µM; in the experiment with MCF-7 cells [1] it was 68 µM.

Consider `C[C@]12CC[C@@H]3c4ccc(O)cc4CC[C@H]3[C@@H]1CC[C@@H]2O` [estradiol], for which the wound area reduced result with MCF-7 cells [2] (MCF-7, 24 h after the wound) is “about 20%”. Moreover, the “wound area reduced (closure)” value with MCF-7 cells [2] (MCF-7, 48 h after the wound) worked out at 40%.

These data come from publication PMC9850729 (ACS Omega, 2023).
